Compound activity from PubChem BioAssay.
Sampled rows, rich in hits. Any-hit rate of the full collection: about 2.5%.
TCR-CD3 inh = human TCR-CD3 binding inhibition. TAMRA-labeled TCR probe fluorescence, biochemical. inhibition, % at 9.4 µM. 360,000 tested, 0.37% active. AID 651800; in the data active = inhibition above about 19%;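 also: recombinant mutant TCR 2C K166C tagged with TAMRA read by polarization; 0% = receptor in buffer alone and 100% = receptor with positive control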
HTRA1 inh = inhibitors of human serine peptidase HTRA1; Q92743; recombinant HTRA1, FP-rhodamine activity-based probe, fluorescence polarization; inhibition, % at 5.96 µM; 340,000 tested, 0.5% active; in the data active = inhibition above about 36%;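 also: 0% = enzyme with DMSO and 100% = wells lacking enzyme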
SIAE primary = human SIAE inhibition, primary screen; 370,000 tested, 0.69% active; AID 1053197; inhibition, % at 9.66 µM; SIAE FP-Rh probe binding, fluorescence polarization;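 active = inhibition above a cutoff: mean of compounds within the control limits plus 3 SD of those, cut at about 17% in these data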;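 also: 0% = plate median of compound wells and 100% = probe without SIAE protein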
Target sequence (Q9HAT2 whole entry, looked up): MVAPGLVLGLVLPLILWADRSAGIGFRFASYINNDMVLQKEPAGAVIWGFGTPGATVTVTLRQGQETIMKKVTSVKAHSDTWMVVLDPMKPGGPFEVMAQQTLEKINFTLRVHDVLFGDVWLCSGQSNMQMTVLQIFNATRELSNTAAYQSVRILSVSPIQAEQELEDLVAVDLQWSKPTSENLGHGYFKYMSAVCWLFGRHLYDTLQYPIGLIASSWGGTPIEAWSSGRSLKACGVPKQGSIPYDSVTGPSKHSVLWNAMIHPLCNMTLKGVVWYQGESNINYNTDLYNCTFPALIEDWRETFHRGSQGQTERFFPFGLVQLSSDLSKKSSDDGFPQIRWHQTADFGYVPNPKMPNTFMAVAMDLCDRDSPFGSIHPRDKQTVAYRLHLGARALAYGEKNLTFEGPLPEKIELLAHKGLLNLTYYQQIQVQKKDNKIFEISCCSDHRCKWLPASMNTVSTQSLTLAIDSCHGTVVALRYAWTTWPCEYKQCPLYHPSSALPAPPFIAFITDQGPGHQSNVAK
rCAG binder = molecules binding r(CAG) RNA repeats. r(CAG) RNA repeat, TO-PRO-1 dye displacement fluorescence. inhibition, % at 3 µM. 370,000 tested, 1.3% active;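 active = inhibition above the plate cutoff, the mean of all test compounds on that plate plus 3 SD, cut at about 35% in these data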;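 also: 0% = DMSO alone and 100% = 100 µM mitoxantrone as full dye displacement; higher means more dye released from RNA so lower well fluorescence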
ABHD4 inh = inhibits mouse alpha/beta hydrolase domain 4; inhibition, % at 8.92 µM; 370,000 tested, 0.54% active; purified mABHD4, FP-Rh probe fluorescence polarization; AID 720543;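 active = inhibition exceeding the mean over every tested compound plus 3 SD, cut at about 30% in these data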;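 also: 0% = plate median of compound wells and 100% = S159A mutant with DMSO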
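Material: mouse ABHD4 enzyme, wild type; Benchmarks: S159A mutant high control, sample median low control; Buffer or medium: HEPES pH 7.0, NaCl, Pluronic buffer; Signal: fluorescence polarization; Read-out: percent inhibition of probe binding, normalized to plate controls; Timing: pre-incubation 45 min, probe exposure 60 min, at 25 °C; Dosing: 8.92 µM, single dose.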
rCAG binder conf = r(CAG) RNA repeat binding, confirmation; 4,300 tested, 70% active; shares compounds with rCAG binder; TO-PRO-1 dye displacement fluorescence; inhibition, % at 3 µM;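 active = inhibition above a per-plate cutoff, the mean inhibition of sample wells plus 3 SD, cut at about 35% in these data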;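 also: loss of TO-PRO-1 fluorescence as compound displaces dye from 1x1 AA loop RNA; 0% = DMSO only wells and 100% = 100 µM mitoxantrone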
dCAG dye counter = disrupts DNA CAG TO-PRO-1 complex, flagging rCAG hits; shares compounds with rCAG binder; d(CAG) DNA oligo TO-PRO-1 dye displacement, fluorescence; inhibition, % at 3 µM; 4,300 tested, 94% active; AID 652068;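 active = inhibition above its plate's cutoff, the mean test-well inhibition plus 3 SD, cut at about 4.8% in these data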;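 also: 0% = DNA dye mix with DMSO and 100% = 100 µM mitoxantrone; hits displace the dye from DNA and so lower well fluorescence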
dCAG dye DR = DNA CAG dye complex inhibition, dose response counter-screen; shares compounds with rCAG binder; DNA CAG/GTC duplex TO-PRO-1 dye displacement fluorescence; IC50, µM; 250 tested, 20% active; AID 686960; in the data active = IC50 below about 10 µM
ABHD4 confirm = ABHD4 (mouse) inhibition, FP confirmation; shares compounds with ABHD4 inh; purified mABHD4, FP-Rh probe fluorescence polarization; inhibition, % at 8.92 µM; 1,800 tested, 55% active;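 active = mean inhibition across replicates above the hit cutoff set in the primary screen, cut at about 30% in these data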;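 also: 0% = wild-type ABHD4 with DMSO and 100% = catalytically dead S159A mutant with DMSO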
SIAE inh conf = human SIAE inhibition, confirmation; shares compounds with SIAE primary; SIAE FP-Rh activity-based probe, fluorescence polarization; inhibition, % at 9.66 µM; 2,300 tested, 13% active; AID 1117263;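 active = mean inhibition of the replicates above the hit cutoff set in the primary screen, cut at about 17% in these data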;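 also: 0% = SIAE with DMSO and probe and 100% = probe without SIAE; inhibitors lower polarization as more probe stays unbound to SIAE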
The depositor's hits bear a star; i = inactive; nt = not tested or not shown.

SMILES	TCR-CD3 inh	HTRA1 inh	SIAE primary	rCAG binder	ABHD4 inh	rCAG binder conf	dCAG dye counter	SIAE inh conf	others
Cc1nn(-c2ccccc2)c(N2CCCC2)c1/C=N/NC(=S)Nc1ccccc1C(F)(F)F	-2	-2	6	8	54*	nt	nt	nt	ABHD4 confirm=57*
O=[N+]([O-])c1cc(/C=N/Nc2nc3ccccc3[nH]2)c(O)cc1O	-1	nt	23*	36*	49*	29	13*	22*	ABHD4 confirm=72*
Cc1cccc(NC(=S)N/N=C/c2c[nH]c3ccccc23)c1	1	25	32*	36*	8	23	14*	28*
Cc1cccc(C)c1NC(=O)CSCC(=O)c1ccc(O)c(O)c1	5	30	0	10	32*	nt	nt	nt	ABHD4 confirm=27
CCc1cccc2c(/C=N/NC(=O)c3cccc(S(=O)(=O)Nc4ccccc4Cl)c3)c[nH]c12	-1	11	36*	57*	1	72*	31*	-1	dCAG dye DR=i
COc1ccc(C2=NN(c3ccccc3)C(=O)/C2=C\c2ccc(O)c(OC)c2)cc1	4	8	19*	57*	4	66*	29*	5
c1ccc(-c2nc3c([nH]2)CCc2nonc2-3)cc1	-2	6	-3	1	-1	nt	nt	nt
COc1cc(/C=N/NC(=O)C(Cc2c[nH]c3ccccc23)NC(=O)OCC(C)C)cc([N+](=O)[O-])c1O (centres undefined)	-2	27	55*	57*	36*	69*	25*	44*	ABHD4 confirm=49*
COc1ccc2ccccc2c1/C=N/NC(=O)c1cccc(Br)c1	-3	-42	-11	17	-3	nt	nt	nt
Cc1ccccc1N=Cc1c(O)n(-c2nccs2)c(=O)c2ccccc12	0	-33	-12	12	10	nt	nt	nt
Cc1nc2ccccc2c(=O)n1/N=C/c1cc(Br)ccc1O	8	-1	5	0	6	nt	nt	nt
CCOC(=O)C(C)Sc1nc2c(c(-c3cccs3)c1C#N)CCC2 (centres undefined)	5	-39	-5	4	-1	nt	nt	nt
O=C(O)c1ccc(COc2ccc3ccccc3c2/C=C2/NC(=O)N(Cc3ccc(F)cc3)C2=O)cc1	1	-64	-23	25	-17	nt	nt	nt
CC1(C)Cc2c(sc3nc(SCC(=O)O)nc(N)c23)CO1	-4	0	-1	2	-2	nt	nt	nt
CCC(C)Nc1nc(-c2cccc(OC)c2O)nc2ccccc12 (centres undefined)	-1	0	14	12	34*	nt	nt	nt	ABHD4 confirm=37*
COc1ccc(CC(=O)Nc2cc(Cl)ccc2C(=O)O)cc1	7	-7	0	9	-8	nt	nt	nt
O=C(O)CN1C(=O)/C(=C/c2ccsc2)SC1=S	2	nt	1	2	-3	nt	nt	nt
O=C(NC(=S)Nc1cccc2c(O)cccc12)c1ccccc1[N+](=O)[O-]	11	8	23*	39*	48*	12	7.3*	-4	ABHD4 confirm=-11
O=C(COc1ncnc2c(Cl)cc(Cl)cc12)NC1CCCCCC1	7	3	1	-1	2	nt	nt	nt
CCCCN(CCCC)c1nc2ccccc2nc1NS(=O)(=O)c1ccc(NC(C)=O)cc1	5	-1	-3	4	9	nt	nt	nt
CC(=O)C(=[N+]=[N-])C(=O)NCc1ccccc1	-10	-1	3	-1	6	nt	nt	nt
COc1cccc(C=NN(C)c2c([N+](=O)[O-])cc(C(F)(F)F)cc2[N+](=O)[O-])c1O	2	nt	9	4	45*	nt	nt	nt	ABHD4 confirm=49*
CC(=O)Nc1ccc(S(=O)(=O)Nc2nc3ccccc3nc2Nc2ccc(N)cc2)cc1	-2	15	1	42*	40*	32	11*	nt	ABHD4 confirm=23
CC(C)c1ccc2c(c1)C(N1CCNCC1)Cc1ccc(F)cc1S2 (centres undefined)	-6	nt	-11	8	32*	nt	nt	nt	ABHD4 confirm=47*
N#Cc1ccc(Cn2c(-c3ccc(F)cc3)noc2=O)cc1	8	-7	-1	-3	0	nt	nt	nt
SMILES	TCR-CD3 inh	HTRA1 inh	SIAE primary	rCAG binder	ABHD4 inh	rCAG binder conf	dCAG dye counter	SIAE inh conf	others
O=c1[nH]c2ccc(Cl)cc2c(-c2ccccc2)c1SC(=S)N1CCCCC1	-11	-47	-16	9	-4	nt	nt	nt
O=C(CNc1ccc2ccccc2c1)N/N=C/c1ccc(C(=O)O)cc1	-1	3	0	22	17	nt	nt	nt
Cc1ccc(S(=O)(=O)N2CCOCC2)cc1NC(=O)c1cc(-c2ccccn2)nc2ccccc12	-8	-10	-8	6	-11	nt	nt	nt
Cc1[nH]c2ccccc2c1/C=N/NC(=O)c1cccc(S(=O)(=O)Nc2ccccc2Cl)c1	-5	6	37*	48*	21	63*	21*	11
Cc1ccccc1-n1c(SC/C(O)=C(\C#N)c2nc3ccccc3[nH]2)nnc1-c1ccncc1	4	-3	-4	8	10	nt	nt	nt
Cn1c(=O)c2c(-c3ccccc3)n(-c3cccc(O)c3)cc2n(C)c1=O	-4	nt	6	8	20	nt	nt	nt
COc1cccc(C=NNC(=O)c2ccncc2)c1O	-1	6	0	2	8	nt	nt	nt
O=C(Nc1cccc(C(=O)Nc2ccccc2C(=O)O)c1)c1cccc(Cl)c1	2	-78	-26	60*	-28	55*	18*	nt
O=C(O)[C@@H]1CCCN1C(=O)c1ccccc1N1C(=O)[C@@H]2Cc3c([nH]c4ccccc34)C(c3cccc(Cl)c3)N2C1=O (some centres undefined)	15	-13	44*	35*	-24	49*	13*	-11
O=C(NCc1nc(-c2ccc(C(F)(F)F)cc2)no1)Nc1ccc(OC(F)(F)F)cc1	0	nt	-98	-1	-6	nt	nt	nt
CC1(C(=O)Nc2nnc(C(C)(C)C)s2)Cc2ccccc2C(=O)O1 (centres undefined)	4	2	-4	-2	-1	nt	nt	nt
